Measurements as given in ChEMBL document CHEMBL1671729, “In vivo protection provided by a synthetic new alpha-galactosyl ceramide analog against bacterial and viral infections in murine models” (2010).
The source made the active and inactive calls. No cut-off for these calls is given here.

Key:
[1] = test system: Novosphingobium capsulatum; experiment: Antibacterial activity against Sphingomonas capsulata ATCC 14666 infected in C57BL/6 mouse assessed as reduction in lung bacterial load at 100 ug/kg, ip administered 2 hrs post infection measured 24 hrs post infection; assay type: functional, organism-based
[2] = test system: Japanese encephalitis virus; experiment: Antiviral activity against Japanese encephalitis virus RP-9 infected in C57BL/6 mouse assessed as mouse survival rate at 1 ug, ip administered one day before and 1 day after viral infection measured after 25 days post infection relative to solvent treated control; assay type: functional
[3] = test system: Japanese encephalitis virus; experiment: Antiviral activity against Japanese encephalitis virus RP-9 infected in Stat-1-knockout immunodeficient C57BL/6 mouse assessed as mouse survival rate at 1 ug, ip administered one day before and 1 day after viral infection measured after 25 days post infection relative to solvent treated control; assay type: functional
[4] = test system: Japanese encephalitis virus; experiment: (§1) Antiviral activity against Japanese encephalitis virus RP-9 infected in Ig-mu chain-knockout immunodeficient C57BL/6 mouse assessed as mouse survival rate at 1 ug, ip administered one day before and 1 day after viral infection measured after 25 days post infection relative to solvent treated control; assay type: functional, organism-based
[5] = test system: Japanese encephalitis virus; experiment: Antiviral activity against Japanese encephalitis virus RP-9 infected in C57BL/6 mouse assessed as mouse survival rate at 1 ug, ip administered one day before viral infection measured after 25 days post infection relative to solvent treated control; assay type: functional
[6] = test system: Japanese encephalitis virus; experiment: Antiviral activity against Japanese encephalitis virus RP-9 infected in C57BL/6 mouse assessed as mouse survival rate at 1 ug, ip administered simultaneously with viral infection measured after 25 days post infection relative to solvent treated control; assay type: functional
[7] = test system: Japanese encephalitis virus; experiment: Antiviral activity against Japanese encephalitis virus RP-9 infected in C57BL/6 mouse assessed as mouse survival rate at 1 ug, ip administered one day after viral infection measured after 25 days post infection relative to solvent treated control; assay type: functional
[8] = test system: Novosphingobium capsulatum; experiment: Antibacterial activity against Sphingomonas capsulata ATCC 14666 infected in C57BL/6 mouse assessed as reduction in lung bacterial load at 50 ug/kg, ip administered 2 hrs post infection measured 24 hrs post infection; assay type: functional, organism-based
Staphylococcus aureus [9] = experiment: Antibacterial activity against luminescent Staphylococcus aureus Xen29 infected in BALB/c mouse deep thigh wound infection model assessed as reduction in bacterial load at 150 ug/kg, ip administered 3 hrs post infection by iVIS in-vivo imaging system; assay type: functional, organism-based
Outline: (§2)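 Female BALB/c mice were infected in the left posterior thigh muscle with 3 × 10^8 CFU luminescent S. aureus Xen29 in 200 μl PBS. Glycolipid at 150 μg/kg or vehicle was given i.p. at 3 h, 0 h or 6 h post-infection. Live mice were imaged at 48 h, and RLU per mouse was compared by one-way ANOVA with Tukey posttest.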

Staphylococcus aureus [10] = experiment: Antibacterial activity against luminescent Staphylococcus aureus Xen29 infected in BALB/c mouse deep thigh wound infection model assessed as reduction in bacterial load at 150 ug/kg, ip administered immediately after infection measured 48 hrs post infection by iVIS in-vivo imaging system; assay type: functional, organism-based; outline: as §2
Staphylococcus aureus [11] = experiment: Antibacterial activity against luminescent Staphylococcus aureus Xen29 infected in BALB/c mouse deep thigh wound infection model assessed as reduction in bacterial load at 150 ug/kg, ip administered 6 hr post infection after infection measured 48 hrs post infection by iVIS in-vivo imaging system; assay type: functional, organism-based; outline: as §2
[12] = test system: Japanese encephalitis virus; experiment: as §1, with “CD8-alpha” for “Ig-mu”; assay type: functional

With CCCCCCCCCCCCCCCCCCCCCCCCCC(=O)N[C@@H](CO[C@H]1O[C@H](C(=O)O)[C@H](O)[C@H](O)[C@H]1O)[C@H](O)[C@H](O)CCCCCCCCCCCCCC the inhibition [1] was “Active”.

With CCCCCCCCCCCCCCCCCCCCCCCCCC(=O)N[C@@H](CO[C@H]1O[C@H](CO)[C@H](O)[C@H](OS(=O)(=O)O)[C@H]1O)[C@H](O)[C@H](O)CCCCCCCCCCCCCC the inhibition [1] was “inactive”.

CCCCCCCCCCCCCCC[C@@H](O)[C@H](CO[C@H]1O[C@H](C(=O)O)[C@H](O)[C@H](O)[C@H]1O)NC(=O)CCCCCCCCCCCCC was tested, and the inhibition [1] was “inactive”.

In the case of CCCCCCCCCCCCCCCCCCCCCCCC(=O)N[C@@H](CO[C@H]1O[C@H](CO)[C@H](O)[C@H](O)[C@H]1O)[C@H](O)[C@H](O)CCCCC, the inhibition [1] is reported as “inactive”.

CCCCCCCCCCCCCC[C@@H](O)[C@@H](O)[C@H](CO[C@H]1O[C@H](C(=O)O)[C@H](O)[C@H](O)[C@H]1O)NC(=O)CCCCCCCCCCc1ccc(Oc2ccc(F)cc2)cc1 was tested, and the Survival [2] was 64%, the Survival [3] was 23% and the Survival [4] was “inactive”. The Survival [5] was 80%, the Survival [6] was 40% and the Survival [7] was 20%. For the same compound, the inhibition [8] was “Active”, the inhibition (Staphylococcus aureus [9]) was “Active” and the inhibition (Staphylococcus aureus [10]) was “Active”. For the same compound, the inhibition (Staphylococcus aureus [11]) was “inactive”.

CCCCCCCCCCCCCC[C@@H](O)[C@@H](O)[C@H](CO[C@H]1O[C@H](C(=O)O)[C@H](O)[C@H](O)[C@H]1O)NC(=O)CCCCCCCCCCc1ccc(F)cc1 was tested, and the Survival [2] was 71%, the Survival [3] was 0% and the Survival [4] was “inactive”. The Survival [12] was 22%, the Survival [5] was 60% and the Survival [6] was 60%. For the same compound, the Survival [7] was 25%, the inhibition [8] was “Active” and the inhibition (Staphylococcus aureus [9]) was “Active”.

For CCCCCCCCCCCCCC[C@@H](O)[C@@H](O)[C@H](CO[C@H]1O[C@H](CO)[C@H](O)[C@H](O)[C@H]1O)NC(=O)CCCCCCCCCCc1ccccc1, the inhibition [1] was “Active”.

With CCCCCCCCCCCCCCCCCCCCCCCCCC(=O)N[C@@H](CO[C@H]1O[C@H](CO)[C@H](O)[C@H](O)[C@H]1O)[C@H](O)[C@H](O)CCCCCCCCCCCCCC [RGI-7000] the Survival [2] was 57%, the inhibition [1] was “Active” and the inhibition (Staphylococcus aureus [9]) was “Active”.

CCCCCCCCCCCCCC[C@@H](O)[C@@H](O)[C@H](CO[C@H]1O[C@H](CO)[C@H](O)[C@H](O)[C@H]1O)NC(=O)CCCCCCCc1ccc(F)cc1 was tested, and the Survival [2] was 57% and the inhibition [8] was “Active”.

With CCCCCCCCCCCCCC[C@@H](O)[C@@H](O)[C@H](CO[C@H]1O[C@H](CO)[C@H](O)[C@H](O)[C@H]1O)NC(=O)CCCCCCCc1ccccc1 the inhibition [1] was “Active”.
